Rows were chosen to be rich in hits. Some 3.7% of all compounds tested hit in one or more screens of this group.
KCNQ1 inh – blocks the human KCNQ1 potassium channel; P51787; CHO-K1 KCNQ1, FluxOR thallium flux fluorescence; hits give high values; B-score at 10 µM; 1.3% of 310,000 active;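 active means compounds whose thallium flux B-score, printed positive for inhibition, exceeds three library SD while starting fluorescence stays within three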;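 further: channel opened by potassium depolarization with thallium stimulus after 20 min compound exposure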
Target sequence (P51787 whole entry, looked up): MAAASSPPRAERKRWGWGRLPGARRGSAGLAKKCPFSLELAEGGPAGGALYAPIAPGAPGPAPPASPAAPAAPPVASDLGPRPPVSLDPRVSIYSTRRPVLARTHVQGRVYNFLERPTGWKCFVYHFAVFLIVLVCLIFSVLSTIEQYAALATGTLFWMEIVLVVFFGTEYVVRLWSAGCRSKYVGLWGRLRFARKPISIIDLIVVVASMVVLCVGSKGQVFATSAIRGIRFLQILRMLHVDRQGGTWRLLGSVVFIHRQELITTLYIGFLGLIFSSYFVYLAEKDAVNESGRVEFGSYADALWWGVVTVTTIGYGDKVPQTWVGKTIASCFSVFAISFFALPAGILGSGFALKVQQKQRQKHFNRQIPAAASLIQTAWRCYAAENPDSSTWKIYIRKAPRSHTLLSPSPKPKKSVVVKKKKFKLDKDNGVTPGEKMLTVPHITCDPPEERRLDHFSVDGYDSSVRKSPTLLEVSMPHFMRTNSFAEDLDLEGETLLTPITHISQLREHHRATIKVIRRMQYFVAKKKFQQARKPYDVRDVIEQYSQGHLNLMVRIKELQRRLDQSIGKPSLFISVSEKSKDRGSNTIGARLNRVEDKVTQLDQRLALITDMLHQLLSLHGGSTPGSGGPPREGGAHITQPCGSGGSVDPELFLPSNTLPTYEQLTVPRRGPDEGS
hERG rescue – shields human hERG channel from block by proarrhythmic agents; Q12809; CHO-hERG, FluxOR thallium flux, dofetilide IC70 present; activation (rescue from dofetilide block), less the hit threshold, % at 10 µM; 0.51% of 310,000 active; AID 1511;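 active means activation above the mean of controls blocked by dofetilide plus 5 SD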;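 further: thallium influx through hERG after potassium depolarization seen as dye fluorescence rise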
KCNK9 block – blocks the human KCNK9 two-pore domain potassium channel; B-score at 10 µM; Q9NPC2; AID 488922; 1.2% of 310,000 active; HEK293 KCNK9, FluxOR thallium flux fluorescence; hits give low values;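 active means ratio B-score over 3 SD below the library mean, with starting fluorescence within 5 SD of its mean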;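 further: negative B-score means less thallium flux so channel inhibition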
KCNQ1 pot – human KCNQ1 channel potentiation or activation; CHO-K1 KCNQ1, thallium flux FluxOR fluorescence; hits give high values; B-score at 10 µM; AID 2648; 0.35% of 310,000 active;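 active means fluorescence ratio B-score, a plate-corrected score, at least three library SD, with initial intensity B-score within 5 SD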
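System: CHO-K1 cells stably expressing KCNQ1 / Medium: assay buffer for compound exposure, DMSO matched across wells / Reagent: thallium- and potassium-containing depolarizing buffer / Compound: one concentration, matched DMSO / Incubation: 20 min compound pretreatment at room temperature / Measured by: kinetic FluxOR fluorescence, 10 s baseline plus 110 s post-stimulus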
KCNK3 inh – human KCNK3 channel inhibition, primary screen; 0.84% of 340,000 active; B-score at 10 µM; CHO-KCNK3 thallium flux, FluxOR fluorescence; hits give low values;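 active means B-score under library mean minus 4 SD, starting fluorescence ratio at most library mean plus 5 SD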;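 further: more negative B-score means stronger inhibition of thallium flux through KCNK3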
Kir21 inh – blocks the mouse Kir2.1 inward-rectifier potassium channel. P35561. HEK293-Kir2.1, FluxOR thallium flux fluorescence; hits give low values. B-score at 10 µM. 0.85% of 310,000 active. AID 1672;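 active means fluorescence ratio B-score at or below minus 3 SD of library scores, with starting-brightness B-score within 2 SD, cut at about -4.2 in these data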;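 further: channel flux triggered by added potassium and thallium sulfate stimulus; B-score of peak minus minimum fluorescence over baseline after thallium stimulus; more negative B-score means stronger Kir2.1 block with less thallium influx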
* marks the source's active call; other numbers are inactive results; i = inactive; . = no result given.

SMILES | KCNQ1 inh | hERG rescue | KCNK9 block | KCNQ1 pot | KCNK3 inh | Kir21 inh
O=[N+]([O-])c1cccc(-c2ccc(/C=N/Nc3nc(N4CCCCC4)nc(N4CCCCC4)n3)o2)c1 | 7* | -15.7 | i | i | i | 0.29
O=C(CSc1ccc(-c2ccc(F)cc2)nn1)N1CCCc2ccccc21 | i | -5.3 | i | i | i | -0.01
Nc1ccccc1S(=O)(=O)NCCCCc1ccccc1 | i | -3.3 | i | i | i | -1.37
CCOc1ccccc1NC(=O)Cc1coc2cc(C)ccc12 | i | -6.7 | i | i | i | -5.01*
CC(=O)c1ccccc1NC(=O)C1CCCN(C(=O)c2ccc(Cl)cc2)C1 (stereo not drawn) | . | . | . | . | i | .
CCn1cc(CCCC(=O)NCc2ccccc2OC)c2ccccc21 | i | -3.1 | i | i | i | -1.71
CN1C(=O)[C@H]2[C@@H](/C=C/c3ccccc3)N3C(=O)CN(Cc4ccc(-c5ccccc5)cc4)C(=O)[C@@]3(Cc3ccccc3)[C@H]2C1=O | i | -3.7 | i | i | i | -0.13
COc1cc(C(=O)NCc2nnc(SCC(=O)NCCc3ccccc3)o2)cc(OC)c1OC | i | -2.4 | i | i | i | 0.59
COc1ccc(NC(=O)CS(=O)c2ccc(Br)cc2)cc1 (stereo not drawn) | i | -6.5 | i | i | i | -0.49
C(=C\c1ccccc1)/CN1CCN(Cc2ccc3c(c2)OCO3)CC1 | i | -3.5 | i | i | i | -0.62
CCOC(=O)c1[nH]c(C)c(C(=O)OCC(=O)NC(C)c2ccc(F)cc2)c1C (stereo not drawn) | . | . | . | . | i | .
O=C(Nc1ccc(OCC(F)(F)C(F)F)c(C(F)(F)F)c1)c1ccccc1O | i | -8.4 | -6.6* | i | i | 0.99
COc1ccc(C(c2c(NC(=O)c3ccco3)sc(C)c2C)N2CCOCC2)cc1OC (stereo not drawn) | . | . | . | . | -9.71* | .
Cc1ccc(C)c(/C=C/C(=O)c2ccccc(=O)c2O)c1 | i | 18.2* | i | 27* | i | -2.71
O=C(C1CC1)N1CCc2sccc2C1c1ccc(Cl)cc1 (stereo not drawn) | 6* | -2.6 | i | i | i | -1.97
Cc1cc(OCCCCn2ccnc2)cc(C)c1Cl | i | -4.1 | i | i | i | 0.01
O=C(Nc1ccc2oc(-c3cccnc3)nc2c1)c1ccc(Br)o1 | i | -6.0 | i | i | i | 0.28
O=C(/C=C/c1ccccc1Cl)c1ccccc(=O)c1O | i | 16.4* | i | 14* | i | -0.96
CC(C(=O)Nc1ccc(OCc2ccccc2)cc1)N1CCCC1 (stereo not drawn) | i | -11.4 | i | i | i | 1.49
COc1ccc(C2=NN(c3ccccc3)C(=O)/C2=C\c2ccc(O)c(OC)c2)cc1 | 11* | -3.8 | i | i | i | 0.63
O=C(O)CCSc1ncnc2sc(-c3ccccc3)cc12 | i | 6.6* | i | 14* | i | 1.32
CCOc1ccc(OCC)c(NC(=O)CN2CCN(c3cc(C)ccc3C)CC2)c1 | 6* | -11.0 | i | i | i | -0.06
O=C(Nc1cc(Oc2ccc(Cl)cc2)cc([N+](=O)[O-])c1)c1ccco1 | i | -10.6 | -6.99* | i | i | 0.79
CC(C)CN(C(=O)CSc1nnc(-c2cccs2)n1N)c1c(N)n(Cc2ccccc2)c(=O)[nH]c1=O | i | -8.8 | i | i | i | 0.39
CC(Oc1ccc(Br)cc1)C(=O)NNC(=O)CCN1CCN(c2ccccc2)CC1 (stereo not drawn) | i | -14.8 | i | i | i | -0.05
CCN(CC)S(=O)(=O)c1ccc2c(c1)N(CC(=O)N1CCC(C(N)=O)CC1)C(=O)CO2 | i | -7.4 | i | i | i | 0.52
CCc1ccc(-c2nc(CSCC(=O)N3CCN(c4ccccn4)CC3)c(C)o2)cc1 | i | -33.0 | i | i | i | -1.37
Cc1nc2cc3c(cc2c(C)c1C(=O)OC(C)C)OCO3 | i | -8.4 | i | i | i | 1.26

Screens as filed in PubChem.
